Legend:
[1] = system: pYStat3; experiment: Immunoblotting of pStat3 in treated U251MG cells; format: cell-based, human; conditions: for effect on pStat3 in treated tumor cells: 5 μM, glioma cells, immunoblotting
Outline: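 Whole-cell lysates from U251MG cells given test compound at 5 μM for 0–24 h, or at 0–5 μM for 2 h. Immunoblotted for pY705Stat3 and total Stat3, with GAPDH as loading reference.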

[2] = molecular target: T1, Stat1:Stat1 (Mus musculus, UniProt P42225); experiment: Cell-free EMSA, EGF-stimulated NIH3T3/hEGFR nuclear extracts; format: biochemical; conditions: 5 μM, 30 min pre-incubation
T1 sequence (P42225 2-749 limits assumed): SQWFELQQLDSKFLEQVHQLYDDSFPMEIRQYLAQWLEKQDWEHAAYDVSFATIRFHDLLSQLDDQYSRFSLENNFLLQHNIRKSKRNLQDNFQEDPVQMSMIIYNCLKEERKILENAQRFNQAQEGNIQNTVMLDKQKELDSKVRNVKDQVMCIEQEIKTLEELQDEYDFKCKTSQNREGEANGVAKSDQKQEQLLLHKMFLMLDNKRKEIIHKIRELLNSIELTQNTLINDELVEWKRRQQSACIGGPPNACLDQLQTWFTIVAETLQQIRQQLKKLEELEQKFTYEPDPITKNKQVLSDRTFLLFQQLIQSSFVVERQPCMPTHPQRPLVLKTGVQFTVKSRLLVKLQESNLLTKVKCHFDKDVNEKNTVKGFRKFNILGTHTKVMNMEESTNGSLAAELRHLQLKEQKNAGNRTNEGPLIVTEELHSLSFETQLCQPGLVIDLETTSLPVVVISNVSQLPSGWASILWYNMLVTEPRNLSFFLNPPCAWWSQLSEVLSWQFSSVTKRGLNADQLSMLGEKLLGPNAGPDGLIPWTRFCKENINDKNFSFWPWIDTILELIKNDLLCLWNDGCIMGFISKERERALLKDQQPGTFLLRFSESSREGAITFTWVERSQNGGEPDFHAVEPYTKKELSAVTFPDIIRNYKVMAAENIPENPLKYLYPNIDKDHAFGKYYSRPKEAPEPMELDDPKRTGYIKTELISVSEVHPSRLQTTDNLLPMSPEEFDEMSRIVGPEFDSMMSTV
Outline: (§1)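 Nuclear extracts from EGF-stimulated NIH3T3/hEGFR fibroblasts, containing active Stat1, Stat3 and Stat5, preincubated with 5 μM test compound for 30 min at room temperature. Then incubated 30 min with 32P-labelled probe before EMSA: hSIE (Stat1/Stat3 binding) or MGFe (bovine β-casein element; Stat1/Stat5 binding). STAT:DNA bands quantified as percent of control.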

[3] = system: MDA-MB-231 cells; experiment: CyQuant cell proliferation assay; format: cell-based, human; conditions: for effect on MDA-MB-231 cell growth: 5 μM
Outline: (§2)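 CyQuant DNA-dye proliferation assay on cultured cells after 72 h exposure to test compound. Viability expressed relative to DMSO-treated control cells.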

[4] = system: U373MG cells; experiment: CyQuant cell proliferation assay; format: cell-based; conditions: Homo sapiens, U373 MG, 72 h, read-out: IC50 cell proliferation U373MG
Outline: as §2

[5] = system: Stat3; experiment: Stat3 DNA-binding activity/EMSA of nuclear extracts from treated glioma cells; format: cell-based, human; conditions: for effect on Stat3 DNA-binding activity in treated tumor cells: 5 μM, glioma cells, EMSA; for IC50: Homo sapiens, U-251, read-out: IC50 Stat3 DNA-binding activity in treated cells
[6] = system: SF295 cells; experiment: CyQuant cell proliferation assay; format: cell-based; conditions: Homo sapiens, SF-295, 72 h, read-out: IC50 cell proliferation SF295
Outline: as §2

[7] = system: Stat5:Stat5; experiment: Cell-free EMSA, EGF-stimulated NIH3T3/hEGFR nuclear extracts, MGFe probe; format: biochemical, mouse; conditions: 5 μM, 30 min pre-incubation
Outline: as §1

[8] = molecular target: Stat3:Stat3 (Mus musculus, UniProt P42227); experiment: Cell-free EMSA, nuclear extracts pre-incubated with compound, hSIE probe; format: biochemical; conditions: for Stat3:Stat3/DNA-binding activity (complexation), cell-free EMSA: 5 μM, 30 min pre-incubation, NIH3T3/v-Src nuclear extracts
Chain of Stat3:Stat3 (P42227 2-770 limits assumed): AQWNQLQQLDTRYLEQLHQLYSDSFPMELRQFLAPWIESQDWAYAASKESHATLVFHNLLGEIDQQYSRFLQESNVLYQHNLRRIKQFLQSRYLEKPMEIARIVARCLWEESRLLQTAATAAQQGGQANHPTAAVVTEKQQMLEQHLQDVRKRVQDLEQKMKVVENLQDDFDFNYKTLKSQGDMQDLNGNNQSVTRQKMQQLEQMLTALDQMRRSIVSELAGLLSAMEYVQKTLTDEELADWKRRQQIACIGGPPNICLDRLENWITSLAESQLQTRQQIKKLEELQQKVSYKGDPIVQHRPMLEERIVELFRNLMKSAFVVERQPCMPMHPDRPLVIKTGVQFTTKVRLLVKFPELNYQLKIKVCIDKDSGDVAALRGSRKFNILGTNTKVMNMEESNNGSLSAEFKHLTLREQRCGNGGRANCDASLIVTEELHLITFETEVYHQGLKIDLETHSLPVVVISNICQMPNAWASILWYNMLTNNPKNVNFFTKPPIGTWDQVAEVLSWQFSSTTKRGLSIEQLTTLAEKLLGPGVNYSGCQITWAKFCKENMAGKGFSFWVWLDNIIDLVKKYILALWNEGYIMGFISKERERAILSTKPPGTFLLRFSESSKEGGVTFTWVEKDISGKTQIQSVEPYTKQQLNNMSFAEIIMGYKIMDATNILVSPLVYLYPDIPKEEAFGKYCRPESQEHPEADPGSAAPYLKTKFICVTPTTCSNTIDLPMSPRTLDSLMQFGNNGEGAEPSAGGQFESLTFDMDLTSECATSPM

[9] = system: MCF-7 cells; experiment: CyQuant cell proliferation assay; format: cell-based; conditions: Homo sapiens, MCF7, 72 h, read-out: IC50 cell proliferation MCF-7
Outline: as §2

[10] = system: U251MG cells; experiment: CyQuant cell proliferation assay; format: cell-based, human; conditions: for activity against U251MG cell growth: 5 μM; for IC50: Homo sapiens, U-251, 72 h, read-out: IC50 cell proliferation U251MG
Outline: as §2

SMILES	Stat3:Stat3/DNA-binding activity (complexation), cell-free EMSA [8]	effect on pStat3 in treated tumor cells [1]	effect on Stat3 DNA-binding activity in treated tumor cells [5]	activity against U251MG cell growth [10]	also measured
C=C(C)C(=O)O[C@H]1C[C@@H](C)[C@]2(OC)CC[C@](C)(/C=C3/OC(=O)C(CO)=C31)O2 [Compound 28]	only weakly inhibited	little impact			
C[C@@H]1C[C@H](O)C2=C(COC(=O)/C=C/c3ccccc3)C(=O)O/C2=C/[C@@]2(C)CC[C@]1(O)O2 [Compound 30]	diminished	suppressed	suppressed	retained or improved the inhibitory potency	IC50 [10]: 1 to 1.2 µM; IC50 [5]: 0.5 to 2.5 µM
C[C@@H]1C[C@H](O)C2=C(COC(=O)/C=C/c3ccc(C(F)(F)F)cc3)C(=O)O/C2=C/[C@@]2(C)CC[C@]1(O)O2 [Compound 35]	diminished			retained or improved the inhibitory potency	
C[C@@H]1C[C@H](O)C2=C(COC(=O)CCc3ccccc3)C(=O)O/C2=C/[C@@]2(C)CC[C@]1(O)O2 [Compound 36]	diminished	suppressed	suppressed	retained or improved the inhibitory potency	IC50 [10]: 1 to 1.2 µM; IC50 [5]: 0.5 to 2.5 µM
CCCC(CCC)C(=O)OCC1=C2/C(=C\[C@@]3(C)CC[C@](O)(O3)[C@H](C)C[C@@H]2O)OC1=O [Compound 37]	diminished			retained or improved the inhibitory potency	effect on MDA-MB-231 cell growth [3]: strongly inhibited
C/C=C(\C)C(=O)O[C@H]1C[C@@H](C)[C@]2(OC)CC[C@](C)(/C=C3/OC(=O)C(COC(=O)/C=C/c4ccccc4)=C31)O2 [Compound 40]	moderate inhibitory effects			retained or improved the inhibitory potency	effect on MDA-MB-231 cell growth [3]: strongly inhibited
CCN1C(=O)C=CC1=O [NEM, N-ethylmaleimide, reference compound]					Stat3:Stat3/DNA complexation, dose-dependent ([8]; Fig. S3B): inhibits
C=C1C(=O)O[C@H]2[C@H]1CC/C(C)=C/CC[C@@]1(C)O[C@@H]21 [parthenolide, reference compound]					Stat3 activity in tumor cells, control compounds ([1]; Fig. S5E(ii)): did not inhibit; cell growth activity, control compounds ([10]; panel of cell lines, Fig. S5E(i)): poorly-active or non-specific in activity

Continued, in another order:

Stat3:Stat3/DNA-binding activity (complexation), cell-free EMSA [8]	SMILES	effect on pStat3 in treated tumor cells [1]	effect on Stat3 DNA-binding activity in treated tumor cells [5]	activity against U251MG cell growth [10]	also measured
diminished	C=C(C)C(=O)O[C@H]1C[C@@H](C)[C@]2(O)CC[C@](C)(/C=C3/OC(=O)C(COC(C)=O)=C31)O2 [Compound 7]	strongly inhibited	strongly inhibited		effect on Stat1:Stat1 activity, cell-free EMSA [2]: weak effects; IC50 ([3]; Homo sapiens, MDA-MB-231, 72 h, read-out: IC50 cell proliferation MDA-MB-231): 5.2 to 9.1 µM; IC50 [4]: 6.6 to 8.2 µM; IC50 [6]: 7.4 to 18.3 µM; effect on Stat5:Stat5 activity, cell-free EMSA [7]: weak effects; IC50 [9]: 4.8 to 9.6 µM
only weakly inhibited	C/C=C(\C)C(=O)O[C@H]1C[C@@H](C)[C@]2(O)CC[C@](C)(/C=C3/OC(=O)C(CO)=C31)O2 [Compound 8]	little impact			
only weakly inhibited	C[C@@H]1C[C@H](O)C2=C(CO)C(=O)O/C2=C/[C@@]2(C)CC[C@]1(O)O2 [Compound 14]	little impact			
only weakly inhibited	C=C(C)C(=O)O[C@H]1C[C@@H](C)[C@]2(O)CC[C@](C)(/C=C3/OC(=O)C(CO)=C31)O2 [Compound 18]	little impact			
only weakly inhibited	C/C=C(/C)C(=O)O[C@H]1C[C@@H](C)[C@]2(O)CC[C@](C)(/C=C3/OC(=O)C(CO)=C31)O2 [Compound 19]	little impact			
only weakly inhibited	C/C(=C\CO)C(=O)O[C@H]1C[C@@H](C)[C@]2(O)CC[C@](C)(/C=C3/OC(=O)C(CO)=C31)O2 [Compound 21]	little impact			
moderate inhibitory effects	CCC(C)C(=O)OCC1=C2/C(=C\[C@@]3(C)CC[C@](O)(O3)[C@H](C)C[C@@H]2O)OC1=O (stereo partly drawn) [Compound 29]	little effect		weakly-active or inactive	
diminished	CC(C)=CCC/C(C)=C/C(=O)OCC1=C2/C(=C\[C@@]3(C)CC[C@](O)(O3)[C@H](C)C[C@@H]2O)OC1=O [Compound 31]	suppressed	suppressed	retained or improved the inhibitory potency	effect on Stat1:Stat1 activity, cell-free EMSA [2]: moderate effect; IC50 [10]: 1 to 1.2 µM; IC50 [5]: 0.5 to 2.5 µM
diminished	CC(C)=CC(=O)OCC1=C2/C(=C\[C@@]3(C)CC[C@](O)(O3)[C@H](C)C[C@@H]2O)OC1=O [Compound 32]	moderate effect		weakly-active or inactive	
diminished	CC(C)=CCCC(C)CC(=O)OCC1=C2/C(=C\[C@@]3(C)CC[C@](O)(O3)[C@H](C)C[C@@H]2O)OC1=O (stereo partly drawn) [Compound 33]	suppressed	suppressed	retained or improved the inhibitory potency	IC50 [10]: 1 to 1.2 µM; IC50 [5]: 0.5 to 2.5 µM
diminished	C[C@@H]1C[C@H](O)C2=C(COC(=O)/C=C/c3ccc(F)cc3)C(=O)O/C2=C/[C@@]2(C)CC[C@]1(O)O2 [Compound 34]			retained or improved the inhibitory potency	effect on MDA-MB-231 cell growth [3]: strongly inhibited
diminished	C/C=C(\C)C(=O)OCC1=C2/C(=C\[C@@]3(C)CC[C@](OC)(O3)[C@H](C)C[C@@H]2OC(=O)/C(C)=C/C)OC1=O [Compound 39]	suppressed	suppressed	retained or improved the inhibitory potency	effect on MDA-MB-231 cell growth [3]: strongly inhibited; IC50 [5]: 0.5 to 2.5 µM

Source: article PMC4834983 (Journal of medicinal chemistry, 2015)
